These results are taken from ChEMBL document CHEMBL1123829, “Resolved cis-10-hydroxy-4-n-propyl-1,2,3,4,4a,5,6,10b- octahydrobenzo[f]quinoline : central serotonin stimulating properties” (1987).

Calls of active or inactive are those of the source. The calls are words filed in the database; no cut-off is given here.

For assay [1], the species on record is Rattus norvegicus. In words: Compound was tested for Dopa accumulation in corpus striatum(brain) of reserpinized rat; I = Inactive. It counts as functional, organism-based.
Assay [2] is filed under the species Rattus norvegicus. Nature of the assay: Compound was tested for Dopa accumulation in hemispheres (brain) of reserpinized rat; I = Inactive. It counts as functional, organism-based.
For assay [3], the species on record is Rattus norvegicus. Nature of the assay: Compound was tested for Dopa accumulation in limbic system(brain) of reserpinized rat; I = Inactive. It counts as functional, organism-based.
Assay [4] deals with Rattus norvegicus. In words: Compound was tested for 5-HTP accumulation in limbic system(brain) of reserpinized rat; A partial agonistic response at a dose of 12.5 uM/kg. The assay is classed as functional, organism-based. The note with it: filed as partial agonist.
Assay [5] has as its system Rattus norvegicus. Nature of the assay: Compound was tested for Dopa accumulation in corpus striatum(brain) of reserpinized rat; A partial agonistic response at a dose of 25 uM/kg. The conditions noted are these: filed as partial agonist. The assay is classed as functional, organism-based.
The test system of assay [6] is Rattus norvegicus. In words: Compound was tested for Dopa accumulation in hemispheres (brain) of reserpinized rat; A partial agonistic response at a dose of 50 uM/kg. It counts as functional, organism-based. The conditions noted are these: filed as partial agonist.
For assay [7], the system named is Rattus norvegicus. In words: Compound was tested for Dopa accumulation in limbic system(brain) of reserpinized rat; A partial agonistic response at a dose of 12.5 uM/kg. The assay is classed as functional, organism-based. The conditions noted are these: filed as partial agonist.
Assay [8] relates to Rattus norvegicus. Nature of the assay: Compound was tested for 5-HTP accumulation in corpus striatum(brain) of reserpinized rat; A partial agonistic response at a dose of 25 uM/kg. It counts as functional, organism-based. The conditions noted are these: filed as partial agonist.
In assay [9] the test system is Rattus norvegicus. Nature of the assay: Compound was tested for 5-HTP accumulation in hemispheres (brain) of reserpinized rat; A partial agonistic response at a dose of 50 uM/kg. The assay is classed as functional, organism-based. The note with it: filed as partial agonist.
The species named for assay [10] is Rattus norvegicus. Nature of the assay: Compound was tested for 5-HTP accumulation in limbic system(brain) of reserpinized rat. It counts as functional. In outline: (§1)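 Male Sprague-Dawley rats (200–300 g), pretreated with reserpine in glacial acetic acid/5.5% glucose. Compounds were given sc in saline at neutral pH. 5-HTP in striatum, limbic system or hemispheres was measured by HPLC with electrochemical detection. Dose-response curves used 4–6 dose levels per substance and region, with 95% confidence limits by modified probit analysis.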

The species named for assay [11] is Rattus norvegicus. In words: Compound was tested for 5-HTP accumulation in corpus striatum(brain) of reserpinized rat. The assay is classed as functional. In outline:
as §1

For assay [12], the species on record is Rattus norvegicus. Nature of the assay: Compound was tested for 5-HTP accumulation in hemispheres (brain) of reserpinized rat; I = Inactive. The assay is classed as functional. A digest of the protocol:
as §1

Assay [13] is filed under the species Rattus norvegicus. Nature of the assay: Compound was tested for 5-HTP accumulation in corpus striatum(brain) of reserpinized rat. The assay is classed as functional. In outline:
as §1

The species named for assay [14] is Rattus norvegicus. In words: Compound was tested for 5-HTP accumulation in hemispheres (brain) of reserpinized rat. The assay is classed as functional. A digest of the protocol:
as §1

The species named for assay [15] is Rattus norvegicus. Nature of the assay: Compound was tested for 5-HTP accumulation in limbic system(brain) of reserpinized rat. The assay is classed as functional. A digest of the protocol: as §1
The species named for assay [16] is Rattus norvegicus. Nature of the assay: Compound was tested for 5-HTP accumulation in corpus striatum (brain) of reserpinized rat. The assay is classed as functional. A digest of the protocol:
as §1

For assay [17], the species on record is Rattus norvegicus. In words: Compound was tested for Dopa accumulation in limbic system (brain) of reserpinized rat; I = Inactive. The assay is classed as functional, organism-based.
The species named for assay [18] is Rattus norvegicus. Nature of the assay: Compound was tested for 5-HTP accumulation in hemispheres (brain) of reserpinized rat. It counts as functional. In outline: as §1
Assay [19] is filed under the species Rattus norvegicus. Nature of the assay: Compound was tested for 5-HTP accumulation in limbic system (brain) of reserpinized rat. The assay is classed as functional. In outline: as §1

Turning to `CCCN1CCCC2c3c(O)cccc3CCC21` (stereo in doubt) [listing 1 of 2 here], the ED50 result in [1], in assay [2] and in assay [3] was “inactive” throughout.

For `CCCN1CCCC2c3c(O)cccc3CCC21` (centres undefined), the ED50 entry in assay [4], in [5], in [6], in assay [7], in [8] and in [9] was “Partial agonist” in each case.

Consider `CCCN1CCCC2c3c(O)cccc3CCC21` (stereo in doubt; 4) [listing 1 of 2 here], for which the ED50 entry in assay [1], in [2] and in assay [3] was “inactive” each time.

On to `CCCN1CCCC2c3c(O)cccc3CCC21` (stereo in doubt; 4) [listing 2 of 2 here], for which the ED50 in [10] was 3.4 µmol/kg; in assay [11], 3.4 µmol/kg; in [12], 4.5 µmol/kg.

On to `CCCN1CCCC2c3c(O)cccc3CCC21` (stereo in doubt) [listing 2 of 2 here], for which the results for the ED50 in [13], in assay [14] and in assay [15] were 3.63 µmol/kg, 3.47 µmol/kg and 2.57 µmol/kg, respectively.

In the case of `CCCN(CCC)[C@@H]1CCc2cccc(O)c2[C@@H]1C`, the ED50 result in [1], in assay [2] and in assay [17] was “inactive” in each case. For the same compound, the values for the 50% effective dose (ED50) in assay [16], in assay [18] and in assay [19] were 0.04 µmol/kg, 0.09 µmol/kg and 0.09 µmol/kg, respectively.

By ED50 is commonly meant the midpoint of the dose-response relation.
